Experimental findings from ChEMBL document CHEMBL1138570, “2-Acylhydrazino-5-arylpyrrole derivatives: synthesis and antifungal activity evaluation” (Eur J Med Chem, 2009) are described below.

Converted amounts (≈) assume the structure as drawn.

Holding throughout (format): functional
Assay [1] has as its system Candida parapsilosis. Put plainly: Antimicrobial activity against Candida parapsilosis after 72 hrs by broth microdilution method. Particulars: Lodderomyces parapsilosis. The method in brief:
(§1)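 MFC: after MIC reading, a sample from each well was plated on Sabouraud dextrose agar and incubated 72 h at 35 °C. MFC was taken as the minimum concentration killing >99% of the original inoculum. The MIC step was NCCLS broth microdilution in MOPS-buffered RPMI 1640 (pH 7.0), with 2 ×10⁴ cells/mL, overnight at 35 °C.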
(In broth dilution the organism is exposed to a series of concentrations in liquid medium.)

The subject of assay [2] is Candida parapsilosis. The assay can be described thus: Antimicrobial activity against Candida parapsilosis by broth microdilution method. Particulars: Lodderomyces parapsilosis. The method in brief:
(§2)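 MIC by NCCLS broth microdilution. Medium was RPMI 1640 with L-glutamine, buffered with 0.165 M MOPS at pH 7.0. Twofold drug dilutions ran 0.008–200 mg/L. Inoculum was set spectrophotometrically to 10⁶ CFU/mL, then diluted in medium to 2 ×10⁴ cells/mL. Plates were incubated overnight at 35 °C in humid air, agitated, and read visually and at 450 nm.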

Assay [3] concerns Pichia kudriavzevii. The assay can be described thus: Antimicrobial activity against Candida krusei by broth microdilution method. The method in brief:
as §2

In assay [4] the test system is Nakaseomyces glabratus. The assay can be described thus: Antimicrobial activity against Candida glabrata after 72 hrs by broth microdilution method. The method in brief: as §1
The subject of assay [5] is Candida albicans. Put plainly: Antimicrobial activity against Candida albicans ATCC 10231 by broth microdilution method. The method in brief: as §2
Assay [6] concerns Pichia kudriavzevii. Put plainly: Antimicrobial activity against Candida krusei after 72 hrs by broth microdilution method. The method in brief:
as §1

The subject of assay [7] is Candida albicans. Put plainly: Antimicrobial activity against Candida albicans ATCC 10231 after 72 hrs by broth microdilution method. Particulars: ATCC 10231, 72 h. The method in brief:
as §1

Assay [8] relates to Nakaseomyces glabratus. The assay can be described thus: Antimicrobial activity against Candida glabrata by broth microdilution method. The method in brief: as §2

With `CCOC(=O)c1cc(-c2ccc(OC)cc2)[nH]c1NNC(=O)CCOC`, the MFC in the assay on Candida parapsilosis [1] came out at 100 µg/mL (≈ 277 µM); with Nakaseomyces glabratus [4], 100 µg/mL (≈ 277 µM); against Pichia kudriavzevii [6] it was 100 µg/mL (≈ 277 µM); with Candida albicans [7], 6.25 µg/mL (≈ 17.3 µM). Also, the MIC amounted to 25 µg/mL (≈ 69.2 µM) in the assay with Candida parapsilosis [2], 50 µg/mL (≈ 138 µM) with Pichia kudriavzevii [3], 6.25 µg/mL (≈ 17.3 µM) in the assay with Candida albicans [5] and 12.5 µg/mL (≈ 34.6 µM) in the assay on Nakaseomyces glabratus [8].
Take `CCCC(=O)NNc1[nH]c(-c2ccc(OC)cc2)cc1C(=O)OCC`: the MFC with Candida parapsilosis [1] was more than 100 µg/mL; in the assay on Nakaseomyces glabratus [4], more than 100 µg/mL; against Pichia kudriavzevii [6], 100 µg/mL (≈ 290 µM); against Candida albicans [7], 12.5 µg/mL (≈ 36.2 µM). Moreover, the MIC was 12.5 µg/mL (≈ 36.2 µM) with Candida parapsilosis [2], 50 µg/mL (≈ 145 µM) with Pichia kudriavzevii [3], 12.5 µg/mL (≈ 36.2 µM) in the assay with Candida albicans [5] and more than 100 µg/mL in the assay on Nakaseomyces glabratus [8].
As to `CCOC(=O)c1cc(-c2ccccc2)[nH]c1NNC(=O)Cc1ccc(OC)cc1`, the minimum fungicidal concentration (MFC) with Candida parapsilosis [1], against Nakaseomyces glabratus [4], against Pichia kudriavzevii [6] and with Candida albicans [7] was more than 100 µg/mL in each case. In addition, the MIC in the assay with Candida parapsilosis [2] was 50 µg/mL (≈ 127 µM); with Pichia kudriavzevii [3], 50 µg/mL (≈ 127 µM); in the assay on Candida albicans [5] it was more than 100 µg/mL; in the assay on Nakaseomyces glabratus [8], more than 100 µg/mL.
For the compound `CCOC(=O)c1cc(-c2ccccc2)[nH]c1NNC(=O)CCOC`, the MFC with Candida parapsilosis [1] turned out to be 25 µg/mL (≈ 75.4 µM); with Nakaseomyces glabratus [4], 25 µg/mL (≈ 75.4 µM); against Pichia kudriavzevii [6] it was 50 µg/mL (≈ 151 µM); in the assay with Candida albicans [7], 6.25 µg/mL (≈ 18.9 µM). In addition, the MIC against Candida parapsilosis [2] came out at 6.25 µg/mL (≈ 18.9 µM); against Pichia kudriavzevii [3], 12.5 µg/mL (≈ 37.7 µM); with Candida albicans [5], 3.12 µg/mL (≈ 9.42 µM); with Nakaseomyces glabratus [8], 6.25 µg/mL (≈ 18.9 µM).
Turning to `CC(=O)NNc1[nH]c(-c2ccccc2)cc1C#N`, the MFC against Candida parapsilosis [1] was 12.5 µg/mL (≈ 52 µM); against Nakaseomyces glabratus [4], 12.5 µg/mL (≈ 52 µM); in the assay with Pichia kudriavzevii [6] it was 6.25 µg/mL (≈ 26 µM); against Candida albicans [7] it was 3.12 µg/mL (≈ 13 µM). Besides, the MIC against Candida parapsilosis [2] worked out at 3.12 µg/mL (≈ 13 µM); against Pichia kudriavzevii [3], 3.12 µg/mL (≈ 13 µM); against Candida albicans [5], 3.12 µg/mL (≈ 13 µM); with Nakaseomyces glabratus [8], 6.25 µg/mL (≈ 26 µM).
With `CCOC(=O)c1cc(-c2ccccc2)[nH]c1NNC(=O)CC`, the MFC worked out at 25 µg/mL (≈ 83 µM) with Candida parapsilosis [1], 12.5 µg/mL (≈ 41.5 µM) in the assay with Nakaseomyces glabratus [4], 25 µg/mL (≈ 83 µM) against Pichia kudriavzevii [6] and 12.5 µg/mL (≈ 41.5 µM) with Candida albicans [7]. The MIC against Candida parapsilosis [2] came out at 6.25 µg/mL (≈ 20.7 µM); in the assay with Pichia kudriavzevii [3] it was 12.5 µg/mL (≈ 41.5 µM); against Candida albicans [5] it was 3.12 µg/mL (≈ 10.4 µM); in the assay with Nakaseomyces glabratus [8], 6.25 µg/mL (≈ 20.7 µM).
For `CCOC(=O)c1cc(-c2ccc(OC)cc2)[nH]c1NNC(=O)CC`, the MFC against Candida parapsilosis [1] came to 25 µg/mL (≈ 75.4 µM); against Nakaseomyces glabratus [4] it was 12.5 µg/mL (≈ 37.7 µM); in the assay with Pichia kudriavzevii [6] it was 100 µg/mL (≈ 302 µM); in the assay on Candida albicans [7], 12.5 µg/mL (≈ 37.7 µM). Also, the MIC in the assay on Candida parapsilosis [2] is 12.5 µg/mL (≈ 37.7 µM); against Pichia kudriavzevii [3], 25 µg/mL (≈ 75.4 µM); in the assay on Candida albicans [5], 3.12 µg/mL (≈ 9.42 µM); against Nakaseomyces glabratus [8] it was 6.25 µg/mL (≈ 18.9 µM).
In the case of `CCCC(=O)NNc1[nH]c(-c2ccc(Cl)cc2)cc1C(=O)OCC`, the MFC against Candida parapsilosis [1], against Nakaseomyces glabratus [4], in the assay with Pichia kudriavzevii [6] and in the assay on Candida albicans [7] was more than 100 µg/mL each time. Further, the MIC against Candida parapsilosis [2], in the assay with Pichia kudriavzevii [3], with Candida albicans [5] and against Nakaseomyces glabratus [8] was more than 100 µg/mL each time.
Consider `CCCC(=O)NNc1[nH]c(-c2ccc(C)cc2)cc1C(=O)OCC`, for which the MFC against Candida parapsilosis [1], against Nakaseomyces glabratus [4], in the assay with Pichia kudriavzevii [6] and in the assay with Candida albicans [7] was more than 100 µg/mL each time. For the same compound, the MIC with Candida parapsilosis [2] was 25 µg/mL (≈ 75.9 µM); against Pichia kudriavzevii [3], more than 100 µg/mL; against Candida albicans [5], more than 100 µg/mL; against Nakaseomyces glabratus [8], more than 100 µg/mL.
With `CCOC(=O)c1cc(-c2ccc(C)cc2)[nH]c1NNC(C)=O`, the MFC in the assay with Candida parapsilosis [1] was 50 µg/mL (≈ 166 µM); against Nakaseomyces glabratus [4], more than 100 µg/mL; against Pichia kudriavzevii [6] it was more than 100 µg/mL; in the assay on Candida albicans [7], more than 100 µg/mL. In addition, the MIC against Candida parapsilosis [2] was 50 µg/mL (≈ 166 µM); against Pichia kudriavzevii [3], 100 µg/mL (≈ 332 µM); against Candida albicans [5], more than 100 µg/mL; with Nakaseomyces glabratus [8], more than 100 µg/mL.
Take `CCOC(=O)NNc1[nH]c(-c2ccccc2)cc1C(=O)OCC`: the minimal fungicidal concentration (MFC) came to 12.5 µg/mL (≈ 39.4 µM) in the assay on Candida parapsilosis [1], 12.5 µg/mL (≈ 39.4 µM) in the assay with Nakaseomyces glabratus [4], 25 µg/mL (≈ 78.8 µM) with Pichia kudriavzevii [6] and 3.12 µg/mL (≈ 9.83 µM) against Candida albicans [7]. For the same compound, the MIC with Candida parapsilosis [2] is 6.25 µg/mL (≈ 19.7 µM); against Pichia kudriavzevii [3] it was 12.5 µg/mL (≈ 39.4 µM); against Candida albicans [5], 3.12 µg/mL (≈ 9.83 µM); with Nakaseomyces glabratus [8], 6.25 µg/mL (≈ 19.7 µM).
Turning to `CCOC(=O)c1cc(-c2ccccc2)[nH]c1NNC(C)=O`, the MFC was 100 µg/mL (≈ 348 µM) against Candida parapsilosis [1], more than 100 µg/mL in the assay on Nakaseomyces glabratus [4], 50 µg/mL (≈ 174 µM) in the assay with Pichia kudriavzevii [6] and 12.5 µg/mL (≈ 43.5 µM) in the assay with Candida albicans [7]. In addition, the MIC against Candida parapsilosis [2] was found to be 50 µg/mL (≈ 174 µM); in the assay with Pichia kudriavzevii [3], 50 µg/mL (≈ 174 µM); in the assay with Candida albicans [5] it was 12.5 µg/mL (≈ 43.5 µM); against Nakaseomyces glabratus [8], 12.5 µg/mL (≈ 43.5 µM).
Regarding `CCOC(=O)NNc1[nH]c(-c2ccc(Cl)cc2)cc1C(=O)OCC`, the MFC was 12.5 µg/mL (≈ 35.5 µM) in the assay on Candida parapsilosis [1], more than 100 µg/mL in the assay with Nakaseomyces glabratus [4], more than 100 µg/mL in the assay with Pichia kudriavzevii [6] and more than 100 µg/mL in the assay with Candida albicans [7]. Besides, the MIC in the assay on Candida parapsilosis [2] was 12.5 µg/mL (≈ 35.5 µM); in the assay on Pichia kudriavzevii [3] it was 50 µg/mL (≈ 142 µM); against Candida albicans [5] it was 25 µg/mL (≈ 71.1 µM); with Nakaseomyces glabratus [8], more than 100 µg/mL.

One may read the MFC as the lowest tested concentration that kills the fungus rather than only halting it. The low end stands for greater fungicidal potency, the high end for weaker fungicidal potency. In general, MIC refers to the least concentration at which growth counts as inhibited. Read a low MIC as greater potency.
